Sampled rows, rich in hits. Any-hit rate of the full collection: about 5.8%.
T cruzi growth-1: T. cruzi intracellular proliferation inhibitors, primary screen, cell-based, beta-gal Tulahuen parasites, NIH3T3 host, luminescence; inhibition, % at 8.34 µM; T. cruzi beta-gal in NIH3T3, GalScreen luminescence, 90 h; AID 624255, 2012; 77,000 compounds, 5.9% hits;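 active means mean inhibition above about 93%, with at least 55% of replicates each passing it, limit read from the data, passing the limit was not always enough; inconclusive means only one of those two conditions holds; inactive means neither condition holds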
Pf Dd2 growth: P. falciparum Dd2 growth inhibitors, primary screen, SYBR Green fluorescence, single dose replicates | 72 h; stronger effect = lower value | 94,000 compounds, 2.3% hits | activity change, % at 10 µM | AID 1159554, 2015; in the data active means activity change below about -80%; inconclusive means no clear call, values can overlap the other calls
KDM4C inh: inhibitors of GASC-1 (KDM4C) histone demethylase, primary screen, biochemical, single concentration HTS; Lysine-specific demethylase 4C (Homo sapiens), Q9H3R0; GST-KDM4C 2-372, H3K9me3 peptide, LANCE TR-FRET; 96,000 compounds, 0.15% hits; inhibition, % at 12.5 µM;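 active means mean replicate inhibition above about 25%, with at least 55% of replicates also reaching it, limit read from the data, passing the limit was not always enough; inconclusive means only one of those two conditions met; inactive means neither condition met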
Target sequence (Q9H3R0 2-372 limits assumed): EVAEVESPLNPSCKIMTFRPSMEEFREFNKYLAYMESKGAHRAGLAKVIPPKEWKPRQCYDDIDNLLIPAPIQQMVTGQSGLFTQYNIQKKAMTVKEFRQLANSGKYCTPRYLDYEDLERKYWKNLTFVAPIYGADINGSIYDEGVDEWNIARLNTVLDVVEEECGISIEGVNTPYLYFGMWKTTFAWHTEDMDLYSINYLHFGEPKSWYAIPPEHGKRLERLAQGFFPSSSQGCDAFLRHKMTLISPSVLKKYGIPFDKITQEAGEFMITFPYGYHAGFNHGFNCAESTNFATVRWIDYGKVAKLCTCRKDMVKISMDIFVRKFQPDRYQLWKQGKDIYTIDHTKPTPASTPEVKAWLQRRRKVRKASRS
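Test system – GST-tagged GASC-1 (JMJD2C) catalytic fragment, aa 2-372 · Medium – HEPES buffer, pH 7.5, plus ascorbate · Reagent – H3K9me3 peptide with Fe(II)/2OG · Compound – one test concentration per compound · Timing – 30 min reaction, 60 min detection, RT · Technique – TR-FRET with Eu antibody and ULight streptavidin, EDTA stop · Read-out basis – inhibition from TR-FRET ratio decrease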
IDH1 mut inh: inhibitors of IDH1 R132H reductase, primary screen, biochemical, plate reader, single point | diaphorase/resazurin fluorescence, 60 min | inhibition, % at 10 µM | 70,000 compounds, 0.18% hits | AID 624101, 2012; in the data active means inhibition above about 34%; inconclusive means no clear call, values can overlap the other calls; inactive means below about 11%;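 further: 0% = DMSO and 100% = no enzyme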
T cruzi growth-2: T. cruzi intracellular proliferation inhibitors, confirmation, cell-based, NIH3T3 host, beta-gal parasite, luminescence, cherry-pick; shares compounds with T cruzi growth-1; T. cruzi beta-gal in NIH3T3, GalScreen luminescence, 90 h; inhibition, % at 8.35 µM; 5,600 compounds, 72% hits;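 active means mean replicate inhibition above about 95% and at least 55% of replicates individually reaching it, limit read from the data; inconclusive means only one of the two criteria is met; inactive means neither criterion is met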
T cruzi growth-3: inhibitors of intracellular T. cruzi replication, confirmation, NIH3T3 host cells, beta-gal parasites, cherry-pick, set 2. shares compounds with T cruzi growth-1. T. cruzi beta-gal in NIH3T3, GalScreen luminescence, 90 h. AID 651740, 2012. inhibition, % at 2.09 µM. 5,600 compounds, 21% hits;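 active means mean inhibition above about 95%, with at least 55% of replicates also reaching it, limit read from the data; inconclusive means meets just one of the two conditions; inactive means meets neither condition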;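 further: plate controls were neutral control median for no effect and positive control median for full effect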
3T3 cytotox: cytotoxicity in mouse NIH/3T3 fibroblasts, confirmation, cytotoxicity control for T. cruzi proliferation inhibitor project, cell-based, cherry-pick, single point; shares compounds with T cruzi growth-1; NIH/3T3 viability, CellTiter-Glo ATP luminescence, 90 h; cytotoxicity (signal decrease), % at 8.35 µM; 5,600 compounds, 14% hits; AID 651742, 2012;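 active means mean signal decrease across replicates above about 35% based on untreated-well scatter, with enough replicates individually passing, limit read from the data; inconclusive means no rule stated though some were filed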;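 further: 0% = median of neutral control wells and 100% = median of positive control wells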
NIH3T3 tox 2: NIH/3T3 fibroblast cytotoxicity, confirmation, cytotoxicity control, cell-based, cherry-pick, single point, set 2; shares compounds with T cruzi growth-1; NIH/3T3 viability, CellTiter-Glo ATP luminescence, 90 h; inhibition, % at 24.9 µM; 5,600 compounds, 56% hits; AID 651744, 2012;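 active means mean loss of cell viability signal at or above a set limit, and enough replicates individually reaching it; inconclusive means meets only the mean limit or only the replicate share; inactive means meets neither condition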;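 further: 0% = median of neutral control wells and 100% = median of positive control wells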
Numbers without * were called inactive; ? = inconclusive; / = no result shown; + = active, no number; ! = a repeat was not active.

SMILES	T cruzi growth-1	Pf Dd2 growth	KDM4C inh	IDH1 mut inh	T cruzi growth-2	T cruzi growth-3	3T3 cytotox	NIH3T3 tox 2
CC(C)(C)C(=O)COc1cccc(NC(=O)c2ccc([N+](=O)[O-])cc2)c1	/	/	/	0	/	/	/	/
Cc1c(Cl)cccc1NC(=O)CN(c1ccccc1Br)S(C)(=O)=O	/	/	/	1	/	/	/	/
O=[N+]([O-])c1cccc(COc2ccc(-c3cnc4ccccc4n3)cc2)c1	/	/	/	0	/	/	/	/
COc1ccccc1-c1ccc2c(c1)O[C@H](CN(C)S(=O)(=O)c1ccc(F)cc1)[C@@H](C)CN([C@H](C)CO)S2(=O)=O	92	-56	1	1	/	/	/	/
O=C(N/N=C/c1ccc(O)cc1)c1ccccc1O	/	/	/	0	/	/	/	/
O=C(C[C@@H]1CC[C@@H]2[C@H](COC[C@H](O)CN2C(=O)Nc2ccc3c(c2)OCO3)O1)N1CCN(c2ccccc2)CC1	/	3	3	/	/	/	/	/
COc1ccccc1S(=O)(=O)N(C)C[C@@H]1Oc2cc(C#CCC(C)C)ccc2S(=O)(=O)N([C@@H](C)CO)C[C@H]1C	?	-89*	2	1	97*	108*	24	41*
N#C[C@@H]1[C@@H](c2ccc(C#CC3CCCC3)cc2)[C@@H](CO)N1S(=O)(=O)c1ccccc1	99*	-30	0	/	102*	?	46*	102*
COC(=O)c1ccccc1NC(=O)Cn1ccc([N+](=O)[O-])n1	/	/	/	0	/	/	/	/
Cc1ccc(S(=O)(=O)N(C)C[C@H]2OCCCC[C@H](C)Oc3ccc(NS(=O)(=O)c4ccccc4)cc3C(=O)N([C@H](C)CO)C[C@H]2C)cc1	?	-80	-2	/	/	/	/	/
CCC(=O)Nc1ccc(Cl)c(NC(=O)COc2cccc3ccccc23)c1	/	/	/	0	/	/	/	/
COc1ccc(NC(=O)Nc2ccc3c(c2)[C@H]2C[C@@H](CC(=O)NCCc4ccccc4)O[C@@H](CO)[C@H]2O3)cc1	157*	-37	-2	0	112*	98*	-10	-3
CCNC(=O)[C@H]1[C@H](CO)[C@H]2Cn3c(ccc(C4=CCCCC4)c3=O)[C@@H]1N2Cc1cocn1	?	0	6	/	1	-16	-14	-17
C[C@@H]1CN([C@@H](C)CO)C(=O)c2cc(N(C)C)ccc2O[C@@H](C)CCCCO[C@H]1CN(C)Cc1ccc2c(c1)OCO2	105*!	-8	2	/	22	5	9	6
O=c1c(O)c(-c2ccc(O)cc2)oc2cc(OC3O[C@H](CO)[C@@H](O)[C@H](O)[C@H]3O)cc(O)c12 (stereo partly specified)	/	/	/	-1	/	/	/	/
COc1ccc(S(=O)(=O)N2CCCCN3[C@H](CO)[C@H](c4ccc(C#CC(C)C)cc4)[C@@H]3C2)cc1	81	9	0	/	/	/	/	/
O=C(Nc1ccc(F)cc1)N1C[C@H]2[C@@H](c3ccccc31)[C@@H](CO)N2Cc1ccccc1Cl	?	-9	0	/	101*	8	-10	-5
Cc1noc(C)c1S(=O)(=O)Nc1ccc2c(c1)C(=O)N([C@@H](C)CO)C[C@@H](C)[C@@H](CN(C)Cc1ccc(C(F)(F)F)cc1)OCCCC[C@@H](C)O2	99*	-18	-2	2	94	112*	19	106*
CCC(Sc1nnc2c(n1)[nH]c1ccccc12)C(=O)Nc1cccc2ccccc12 (stereo unspecified)	/	/	/	0	/	/	/	/
O=C(Nc1ccccc1F)N1CCCCN2[C@H](C1)[C@H](c1ccc(C#Cc3ccccc3)cc1)[C@@H]2CO	69	-26	1	/	/	/	/	/

Assay outcomes: PubChem, Broad Institute
